# Results: publication PMC4356685 (International Journal of Nanomedicine, 2015)
# What was measured:
# [1] = Pharmacokinetic studies in rats; type: in vivo, Sprague Dawley (SD) rats
# In short: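 Female SD rats (200±20 g), three per group, received a single tail-vein injection in 0.9% saline (10 mg/kg drug-equivalent). Retro-orbital blood was taken at 5, 15 and 30 min and at 1, 1.5, 2, 4, 7, 10 and 24 h into heparinized tubes. Plasma was stored at −20°C, extracted, redissolved in acetonitrile, filtered and quantified by HPLC against spiked-plasma standard curves. Parameters came from a two-compartment model fit.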
# [2] = tested on: 4T1 murine breast tumors; assay: In vivo anticancer efficacy; conditions: 4T1 tumor-bearing BALB/c mice, PTX 10 mg/kg i.v. at days 10, 13, 16, 19
# In short: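 Female BALB/c mice (4–6 weeks old) were inoculated subcutaneously in the left back, under anesthesia, with ~5×10^5 4T1 cells in PBS. Dosing began at a tumor volume of about 50–100 mm3: 10 mg/kg drug-equivalent by tail-vein injection on days 10, 13, 16 and 19 after inoculation, with a normal-saline control. Tumors (V = L×W²/2) and body weight were measured every 2 days until day 23. Survival was followed until death from tumor growth or treatment.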
# [3] = Toxicity in tumor-bearing mice; type: in vivo; conditions: PTX 10 mg/kg i.v. in 4T1 tumor-bearing BALB/c mice
# [4] = tested on: 4T1 cells; assay: In vitro cytotoxicity, WST-8 assay; type: cell-based, mouse; conditions: 48 hours, WST-8, n=5
# [5] = Sprague-Dawley, rat, plasma, iv, 10 mg/kg
# [6] = rats, i.v. tail vein, 10 mg/kg of PTX, two-compartment model
smiles,measurement,setting,value
"CC(=O)O[C@H]1C(=O)[C@@]2(C)[C@H]([C@H](OC(=O)c3ccccc3)[C@]3(O)C[C@H](OC(=O)[C@H](O)[C@@H](NC(=O)c4ccccc4)c4ccccc4)C(C)=C1C3(C)C)[C@]1(OC(C)=O)CO[C@@H]1C[C@@H]2O [Free PTX, paclitaxel]",AUC(0-inf),[1]; [5],49200 ± 16900 ng·h/mL
same,AUC(0-t),[1]; [5],46600 ± 16800 ng·h/mL
same,clearance,[1]; [5],8.5 mL/min/kg
same,k el,[1]; [5],0.000511 s⁻¹
same,K12 (transfer rate constant from central to periphery compartment),[1]; [6],0.45 ± 0.33 h⁻¹
same,K21 (transfer rate constant from periphery to central compartment),[1]; [6],0.55 ± 0.24 h⁻¹
same,V1 (volume of central compartment),[1]; [6],0.28 ± 0.02 L/kg
same,V2 (volume of periphery compartment),[1]; [6],0.21 ± 0.12 L/kg
same,median survival time,[2],31 days
same,tumor inhibition rate,[2]; n=8,32.5%
same,acute toxicity / deaths after intravenous injection,[3],some deaths were observed a few minutes after the injection
same,cytotoxicity (cell viability) compared with other formulations,[4],stronger inhibition effects compared to the PEGylated nanoparticles
